The text below walks through data of ChEMBL document CHEMBL5331127, “Discovery of ARD-2051 as a Potent and Orally Efficacious Proteolysis Targeting Chimera (PROTAC) Degrader of Androgen Receptor for the Treatment of Advanced Prostate Cancer” (J Med Chem, 2023).

The source made the active and inactive calls. No cut-off for these calls is given here.

The test system of series [1] is LNCaP. Kind of series: Growth inhibition in human LNCaP cells incubated for 4 days by WST-8 assay. Conditions: 96 h. Type of series: functional, cell-based.
In series [2] the test system is VCaP. Kind of series: Induction of androgen receptor degradation in human VCaP cells at 100 nM pretreated with thalidomide for 2 hrs followed by compound addition and 3 hrs by Western blot analysis. Type of series: functional, cell-based. Conditions: time 5.0 hrs. In a few lines: (§1)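 LNCaP or VCaP cells pretreated 2 h with DMSO, ARi-12 (10 μM), thalidomide (10 μM), MG-132 (3 μM) or MLN4924 (0.5 μM), then given degrader at 100 nM for 3 h. AR measured by Western blot with GAPDH as loading control.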
Background: A western blot detects proteins with antibodies after separation by electrophoresis.

Series [3] concerns VCaP. Description: Induction of androgen receptor degradation in human VCaP cells at 100 nM pretreated with MLN4924 for 2 hrs followed by compound addition and 3 hrs by Western blot analysis. The series is classed as functional, cell-based. Conditions: time 5.0 hrs. Put shortly:
as §1

In series [4] the test system is LNCaP. Description: Induction of androgen receptor degradation in human LNCaP cells at 100 nM pretreated with ARi-12 for 2 hrs followed by compound addition and 3 hrs by Western blot analysis. Type of series: functional, cell-based. As to conditions: time 5.0 hrs. In a few lines: as §1
The nature of series [5]: Downregulation of KLK3 gene expression in human LNCaP cells at 10 nM incubated for 24 hrs by qRT-PCR analysis. The series is classed as functional. Put shortly: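 LNCaP cells (RPMI 1640) or VCaP cells (DMEM Glutamax), both with 10% FBS, treated for 24 h. KLK3 mRNA measured by qRT-PCR and calculated by the comparative CT method against GAPDH and vehicle.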
Series [6] is described as follows: Metabolic stability in rat liver microsomes assessed as half life at 1 uM measured upto 45 mins in presence of NADPH by LC-MS/MS analysis. The series is classed as ADME, Microsome. As to conditions: 0.75 h. In a few lines:
(§2)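 Pooled liver microsomes from each species: 1 μM compound with 0.5 mg/mL microsomes and 1.7 mM NADPH in 0.1 M K-phosphate, pH 7.4, 5 mM MgCl2, 37 °C. Sampled at 0, 5, 10, 15, 30 and 45 min with cold ACN quench. No-NADPH incubation as negative control; ketanserin as positive control. LC-MS/MS; half-life from ln(remaining) versus time.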

Series [7] can be described thus: Metabolic stability in dog liver microsomes assessed as half life at 1 uM measured upto 45 mins in presence of NADPH by LC-MS/MS analysis. Conditions: 0.75 h. The series is classed as ADME, Canis lupus familiaris, Microsome. In a few lines:
as §2
(In general: Microsomes from liver hold many membrane-bound enzymes, among them those of drug oxidation.)

The nature of series [8]: Metabolic stability in monkey liver microsomes assessed as half life at 1 uM measured upto 45 mins in presence of NADPH by LC-MS/MS analysis. The series is classed as ADME, Macaca mulatta, Microsome. Conditions: rhesus monkey, 0.75 h. In a few lines: as §2
A short description of series [9]: Plasma protein binding in mouse at 1 uM after 5 hrs by equilibrium dialysis based LC-MS/MS analysis. The series is classed as ADME, cell-free. In a few lines: (§3)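 Equilibrium dialysis of pooled plasma of each species spiked at 1 μM against 0.1 M sodium phosphate, pH 7.4. 5 h at 37 °C with shaking at 60 rpm. Both sides matrix-matched, ACN/IS quench, LC/MS. % bound = 100 − (buffer/plasma peak-area ratio × 100); recovery also calculated. Warfarin as reference.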
(In general: In equilibrium dialysis free small molecules cross a membrane that holds back macromolecules.)

Series [10] can be described thus: Plasma protein binding in rat at 1 uM after 5 hrs by equilibrium dialysis based LC-MS/MS analysis. Type of series: ADME, cell-free. In a few lines: as §3
Series [11] is described as follows: Plasma protein binding in dog at 1 uM after 5 hrs by equilibrium dialysis based LC-MS/MS analysis. Type of series: ADME, cell-free, Canis lupus familiaris. In a few lines: as §3
Another series has as its target Cytochrome P450 2C19 (Homo sapiens, UniProt P33261). Kind of series: Inhibition of CYP2C19 in human liver microsomes preincubated for 5 mins followed by NADPH addition and measured after 10 mins by LC/MS analysis. The series is classed as ADME, Microsome.
Series [12] is described as follows: Half life in Sprague-Dawley rat at 1 mg/kg, iv measured upto 24 hrs by LC-MS/MS analysis. The series is classed as ADME, organism-based. As to conditions: in vivo. Put shortly: (§4)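 Male ICR mice (2 mg/kg), male SD rats (1 mg/kg) or male Beagle dogs (1 mg/kg) given a single intravenous dose in 10% PEG400 + 90% PBS adjusted to pH 8.0 with NaOH.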
Series [13] is described as follows: Half life in Beagle dog at 1 mg/kg, iv measured upto 24 hrs by LC-MS/MS analysis. Type of series: ADME, organism-based, Canis lupus familiaris. As to conditions: in vivo. In a few lines:
as §4

Series [14] can be described thus: Volume of distribution at steady state in Beagle dog at 1 mg/kg, iv measured upto 24 hrs by LC-MS/MS analysis. The series is classed as ADME, organism-based, Canis lupus familiaris. Conditions: in vivo. Put shortly: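 Male Beagle dogs. IV 1 mg/kg in 10% PEG400 + 90% PBS (pH 8.0); PO 3 mg/kg in 90% PEG400 + 10% Cremophor. Plasma PK to 24 h; F from IV and PO exposure.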

A short description of series [15]: Cmax in Beagle dog at 3 mg/kg, po measured up to 24 hrs by LC-MS/MS analysis. As to conditions: in vivo. Set-up: time < 24 hrs, dose 3 mg/kg, route po. The series is classed as ADME, organism-based, Canis lupus familiaris. Put shortly: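 Male Beagle dogs dosed orally at 3 mg/kg in 90% PEG400 + 10% Cremophor.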
The nature of series [16]: Drug concentration in CB17 SCID mouse plasma xenografted with human VCaP cells at 12.5 mg/kg, po measured after 6 hrs by LC-MS/MS analysis. The series is classed as ADME, organism-based. In a few lines: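 SCID mice bearing one VCaP tumour each given a single oral 12.5 mg/kg dose in 100% PEG200. Plasma and tumour tissue collected at 6 and 24 h, 3 mice per time point. Values are mean ± SD.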

For series [17], the target named is Androgen receptor (Homo sapiens) (UniProt P10275). Kind of series: In vivo induction of androgen receptor degradation in human VCaP cells xenografted in CB17 SCID mouse assessed as reduction in AR protein level at 12.5 mg/kg, po measured after 6 hrs by […] analysis. The arrangement: scale not given: the % may be the effect or the level left.

Cytochrome P450 2C19, sequence (P33261 whole entry): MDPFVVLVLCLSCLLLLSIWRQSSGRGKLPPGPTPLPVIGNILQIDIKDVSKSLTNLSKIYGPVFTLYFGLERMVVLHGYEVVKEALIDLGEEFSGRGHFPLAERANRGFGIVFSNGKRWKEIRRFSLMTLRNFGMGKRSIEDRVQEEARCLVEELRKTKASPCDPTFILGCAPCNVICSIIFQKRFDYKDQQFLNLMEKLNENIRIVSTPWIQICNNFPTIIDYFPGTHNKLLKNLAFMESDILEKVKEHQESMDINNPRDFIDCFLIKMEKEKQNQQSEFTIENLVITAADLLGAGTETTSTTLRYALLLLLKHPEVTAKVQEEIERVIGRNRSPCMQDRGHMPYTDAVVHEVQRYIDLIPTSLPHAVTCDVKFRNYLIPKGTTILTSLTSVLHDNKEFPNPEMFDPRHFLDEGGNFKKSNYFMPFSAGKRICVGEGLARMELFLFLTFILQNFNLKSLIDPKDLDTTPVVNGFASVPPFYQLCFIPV

For orientation: IC50 means the concentration that gives 50% inhibition. In general, Vdss refers to a proportionality between amount in the body and measured concentration, not a real space. The term Cmax denotes the peak of the concentration-time curve. As to `C[C@H]1CC2(CCN(c3ccc(C(=O)N4CCN(C5CN(c6ccc7c(c6)C(=O)N(C6CCC(=O)NC6=O)C7=O)C5)CC4)cc3)CC2)CN1c1ccc(C#N)c(Cl)c1` (stereo partly drawn), the results for the half-inhibitory concentration (IC50) with LNCaP [1] and against Cytochrome P450 2C19 were 13 nM and greater than 10 µM, respectively. Besides, the result in the series on VCaP [2], in the series with VCaP [3] and with LNCaP [4] was inactive. The values for the Activity in series [5] and in series [17] were 79% and 73%, respectively. Moreover, the t1/2 in series [6] is greater than 60 min; in [7], greater than 60 min; in series [8], greater than 60 min; in [12], 2.1 h; in series [13], 8.9 h. Further, the PPB in series [9] turned out to be 99.2%; in [10], 99.1%; in series [11], 99.3%. In series [14], the volume of distribution (Vdss) is 2.8 L/kg. This compound displayed a Cmax in [15] of 294 ng/mL. This compound also displayed a concentration at 6 h in [16] of 985 ng/mL.
